# Activity calls are given as the source filed them. No cut-off for these calls is given here.
# Experiments:
# HepG2 [1] = assay: Upregulation of Bax level in human HepG2 cells up to 0.25 uM after 48 hrs by Western blot method; format: functional, cell-based
# HepG2 [2] = assay: Cell cycle arrest in human HepG2 cells assessed as S phase accumulation at 0.0625 uM after 48 hrs in presence of hemoglobin by propidium iodide staining based flow cytometry (reference value: 36.40%); format: functional
# HepG2 [3] = assay: Cell cycle arrest in human HepG2 cells assessed as S phase accumulation at 0.25 uM after 48 hrs in presence of hemoglobin by propidium iodide staining based flow cytometry (reference value: 36.40%); format: functional
# HepG2 [4] = assay: Induction of apoptosis in human HepG2 cells assessed as late apoptotic cells at 0.25 uM after 48 hrs by […] based flow cytometry (reference value: 3.36%); format: functional
# PC-3 = assay: Antiproliferative activity against human PC3 cells after 72 hrs by MTT assay; format: functional, cell-based; settings: PC-3, 72 h
# How it was run: (§1)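 MTT assay. Cells were seeded and grown 24 h at 37 °C in 5% CO2, then exposed to compound or left untreated for 72 h. MTT (5 mg/mL stock) was added for 4 h and the formazan dissolved in DMSO. OD was read at 570 nm. IC50 is the concentration giving 50% growth inhibition, reported as mean ± SD of three independent experiments. Vehicle reference was 0.1% DMSO.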
# HepG2 [5] = assay: Induction of apoptosis in human HepG2 cells assessed as early apoptotic cells at 0.0625 uM after 48 hrs by […] based flow cytometry (reference value: 3.18%); format: functional
# HepG2 [6] = assay: Induction of apoptosis in human HepG2 cells assessed as early apoptotic cells at 0.25 uM after 48 hrs in presence of hemoglobin by Annexin V-APC/7-AAD staining based flow cytometry (reference value: 3.18%); format: functional
# HepG2 [7] = assay: Cell cycle arrest in human HepG2 cells assessed as G2 phase accumulation at 0.0625 uM after 48 hrs by propidium iodide staining based flow cytometry (reference value: 23.38%); format: functional
# How it was run: (§2)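 HepG-2 cells were plated and grown 24 h at 37 °C, then treated 48 h at 0, 0.0625, 0.125 or 0.25 µM, with 0.1% DMSO as control. Cells were fixed overnight in 70% ethanol at 4 °C, treated with RNase A and stained with propidium iodide. DNA content was measured by flow cytometry to give cell-cycle phase distribution.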
# HepG2 [8] = assay: Induction of apoptosis in human HepG2 cells assessed as viable cells at 0.0625 uM after 48 hrs by Annexin V-APC/7-AAD staining based flow cytometry (reference value: 91.07%); format: functional; settings: HepG2, 48 h, read-out: Activity
# HepG2 [9] = assay: Downregulation of survivin expression in human HepG2 cells after 24 hrs by protein array assay; format: functional, cell-based
# How it was run: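 Lysates from HepG-2 cells treated 24 h were incubated overnight at 4 °C on a membrane array of 35 apoptosis-related proteins. A biotinylated detection antibody cocktail was then applied for 1 h at room temperature. Relative expression was read from chemiluminescent spots by densitometry.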
# [10] = Selectivity index, ratio of IC50 for human L02 cells to IC50 for human HepG2 cells; format: toxicity; settings: L02 cells and HepG2 cells, read-out: Ratio IC50
# How it was run: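 MTT assay: cells grown 24 h at 37 °C, 5% CO2, then exposed 72 h; MTT (5 mg/mL) added for 4 h, formazan dissolved in DMSO, OD read at 570 nm. Vehicle 0.1% DMSO. Three independent experiments.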
# HepG2 [11] = assay: Cell cycle arrest in human HepG2 cells assessed as G1 phase accumulation at 0.125 uM after 48 hrs by propidium iodide staining based flow cytometry (reference value: 32.74%); format: functional; how it was run: as §2
# HepG2 [12] = assay: Induction of apoptosis in human HepG2 cells assessed as viable cells at 0.125 uM after 48 hrs by Annexin V-APC/7-AAD staining based flow cytometry (reference value: 91.07%); format: functional; settings: HepG2, 48 h, read-out: Activity
# HepG2 [13] = assay: Induction of apoptosis in human HepG2 cells assessed as cell population with intact mitochondrial membrane potential at 0.0625 uM measured after 48 hrs by JC-1 staining based flow cytometry (reference value: 98.51%); format: functional
# How it was run: (§3)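 HepG-2 cells were exposed 48 h to 0.0625, 0.125 or 0.25 µM or to vehicle, then washed in PBS and stained with JC-1 in the dark. Red aggregate versus green monomer fluorescence was measured by flow cytometry to give the percentages of cells with healthy versus collapsed mitochondrial membrane potential.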
# HepG2 [14] = assay: Cell cycle arrest in human HepG2 cells assessed as G1 phase accumulation at 0.0625 uM after 48 hrs in presence of hemoglobin by propidium iodide staining based flow cytometry (reference value: 52.93%); format: functional
# HepG2 [15] = assay: Induction of apoptosis in human HepG2 cells assessed as necrotic cells at 0.25 uM after 48 hrs by Annexin V-APC/7-AAD staining based flow cytometry (reference value: 2.40%); format: functional
# L02 = assay: Cytotoxicity against human L02 cells assessed as reduction in cell viability after 72 hrs by MTT assay; format: cell-based; settings: L02, 72 h; how it was run: as §1
# HepG2 [16] = assay: Induction of apoptosis in human HepG2 cells assessed as late apoptotic cells at 0.125 uM after 48 hrs in presence of hemoglobin by Annexin V-APC/7-AAD staining based flow cytometry (reference value: 3.36%); format: functional
# [17] = Drug metabolism in human HepG2 cells assessed as NO release by measuring nitrite formation at 100 uM after 1 hr by Griess assay; format: ADME, cell-based; settings: hepg2, 1 h
# How it was run: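 HepG-2 or L-02 cells were exposed to 100 µM of each compound for 60 min and then harvested. Lysates were mixed with Griess reagent for 10 min at 37 °C and absorbance was read at 550 nm. NO release is expressed as nitrite, reported as mean ± SD of three independent experiments.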
# HepG2 [18] = assay: Downregulation of Bcl-2 level in human HepG2 cells up to 0.25 uM after 48 hrs by Western blot method; format: functional, cell-based
# How it was run: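 HepG-2 cells were exposed 48 h to 0, 0.0625, 0.125 or 0.25 µM and lysed on ice for 20 min. Equal protein loads were run on 12% SDS-PAGE and transferred to PVDF. Membranes were probed overnight at 4 °C with primary antibodies, then with HRP-conjugated secondaries, and detected by ECL chemiluminescence.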
# HepG2 [19] = assay: Induction of apoptosis in human HepG2 cells assessed as cell population with mitochondrial membrane potential loss at 0.125 uM measured after 48 hrs by JC-1 staining based flow cytometry (reference value: 1.49%); format: functional; how it was run: as §3
# HepG2 [20] = assay: Cell cycle arrest in human HepG2 cells assessed as S phase accumulation at 0.25 uM after 48 hrs by propidium iodide staining based flow cytometry (reference value: 43.88%); format: functional; how it was run: as §2
# HepG2 [21] = assay: Cell cycle arrest in human HepG2 cells assessed as G2 phase accumulation at 0.25 uM after 48 hrs in presence of hemoglobin by propidium iodide staining based flow cytometry (reference value: 10.67%); format: functional
# HepG2 [22] = assay: Cell cycle arrest in human HepG2 cells assessed as G1 phase accumulation at 0.25 uM after 48 hrs in presence of hemoglobin by propidium iodide staining based flow cytometry (reference value: 52.93%); format: functional
# HepG2 [23] = assay: Induction of apoptosis in human HepG2 cells assessed as cell population with mitochondrial membrane potential loss at 0.25 uM measured after 48 hrs by JC-1 staining based flow cytometry (reference value: 1.49%); format: functional; how it was run: as §3
compound,measurement,setting,value
C[C@H]1CCC/C=C/[C@@H]2C[C@H](OC(=O)CCCC(=O)OCCOc3no[n+]([O-])c3S(=O)(=O)c3ccccc3)C[C@H]2[C@H](OC(=O)CCCC(=O)OCCOc2no[n+]([O-])c2S(=O)(=O)c2ccccc2)/C=C/C(=O)O1,Activity,HepG2 [1],Active
same,Activity,HepG2 [2],24.74%
same,Activity,HepG2 [3],22.37%
same,Activity,HepG2 [4],40.21%
same,IC50,PC-3,0.025 µM
same,Activity,HepG2 [5],3.1%
same,Activity,HepG2 [6],8.7%
same,Activity,HepG2 [7],18.96%
same,viability at 0.0625 µM,HepG2 [8],82.1%
same,Activity,HepG2 [9],Active
same,selectivity ratio,[10],33
same,Activity,HepG2 [11],31.78%
same,viability at 0.125 µM,HepG2 [12],63%
same,Activity,HepG2 [13],83.42%
same,Activity,HepG2 [14],68.06%
same,Activity,HepG2 [15],5.47%
same,IC50,L02,6 µM
same,Activity,HepG2 [16],9.87%
same,Drug metabolism,[17],98.5 µM
same,Activity,HepG2 [18],Active
same,Activity,HepG2 [19],35.45%
same,Activity,HepG2 [20],72.16%
same,Activity,HepG2 [21],5.3%
same,Activity,HepG2 [22],72.34%
same,Activity,HepG2 [23],60.14%

# Source: ChEMBL document CHEMBL4138082 (Eur J Med Chem, 2017)
